# Measurements of several laboratories.
# Target: Death-associated protein kinase 3 (DAPK3, Homo sapiens, UniProt O43293)
SMILES,assay,conditions,endpoint,value
Cc1ccc(Nc2nccc(N(C)c3ccc4c(C)n(C)nc4c3)n2)cc1S(N)(=O)=O,"enzyme activity, inhibitor",0.3 µM,inhibition,-7%
Cc1nc(Cc2cccc(C(F)(F)F)c2)sc1-c1ccc(C(N)=O)nc1,"cell-free assay, competition with immobilised ligand",1 µM,remaining binding,88%
CS(=O)(=O)CCNCc1ccc(-c2ccc3ncnc(Nc4ccc(OCc5cccc(F)c5)c(Cl)c4)c3c2)o1,cell-free assay,0.5 µM,remaining signal,97.4%
Cc1cc(NC(=O)c2cccc3cc(-c4cccc5[nH]nc(N)c45)ccc23)ccc1F,"enzyme activity, inhibitor",0.1 µM,activity vs control,105%
CCCCN(CCCC)C(=O)CN1C[C@H](c2cc(OC)c3c(c2)OCO3)[C@@H](C(=O)O)[C@@H]1CC(C)(C)CCC,"cell-free assay, competition with immobilised ligand",1 µM,remaining binding,100%
COc1cc(-c2cc(-c3ccc(N4CCNCC4)cc3)cnc2C)cc(OC)c1OC,"enzyme activity, inhibitor",1 µM,inhibition,2%
CCN(CC)c1ccc(C2=NNC(=O)CC2C)cc1[N+](=O)[O-] (stereo not shown),"enzyme activity, inhibitor",10 µM,remaining activity,100%
C#Cc1cccc(Nc2ncnc3cc(OCCOC)c(OCCOC)cc23)c1,cell-free assay,0.5 µM,remaining signal,95.4%
C[C@H](c1ccc(F)cc1)N(Cc1cccc(C(=O)O)c1)C(=O)c1cnc2ccccc2c1,"cell-free assay, competition with immobilised ligand",1 µM,remaining binding,100%
N#CCCc1ccc2c(c1)-c1[nH]c3ccc([N+](=O)[O-])cc3c1CC(=O)N2,cell-free assay,0.5 µM,remaining signal,99.3%
COc1cc(-c2cn(C3CCc4ccccc4N(CC(F)(F)F)C3=O)nn2)ccc1-n1ccc(C)n1 (stereo not shown),"cell-free assay, competition with immobilised ligand",1 µM,remaining binding,100%
Cc1sc(C(=O)NC2COC2)cc1-n1cc(NC(=O)Nc2c(F)cccc2Cl)cn1,"enzyme activity, inhibitor",10 µM,remaining activity,101%
Cc1cc(NC(=O)c2cccc(S(F)(F)(F)(F)F)c2)cc(-n2ccn3nc(-c4cccnc4)cc23)c1,"cell-free assay, competition with immobilised ligand",1 µM,remaining binding,100%
COc1cc2ncnc(Nc3ccc(Oc4ccccc4)cc3C)c2cc1OC,"enzyme activity, inhibitor",1 µM,inhibition,-4%
Cc1ccc(C(=O)Nc2ccc(CN3CCN(C)CC3)c(C(F)(F)F)c2)cc1C#Cc1cnc2cccnn12,"enzyme activity, inhibitor",23.5 nM,remaining activity,99%
Cc1cnc(NC2CCOCC2)nc1-n1cnc(C(=O)NC(CN)c2cc(F)cc(Cl)c2)c1 (stereo not shown),"enzyme activity, inhibitor, radiometric",1 µM,remaining activity,107%
CCCOc1ccc(OC)c(F)c1C(=O)c1ccc(C(=O)N[C@@H]2CNC[C@H]2NC(=O)c2ccc3[nH]ncc3c2)cc1,"enzyme activity, inhibitor",10 µM,remaining activity,40%
Cc1nc(C2CCN(C(=O)c3ccc(OC(F)(F)F)cc3N)CC2)c2ncc(N3CCN(C)CC3)cc2n1,"cell-free assay, competition with immobilised ligand",1 µM,remaining binding,100%
CCCS(=O)(=O)Nc1ccc(F)c(C(=O)c2c[nH]c3ncc(-c4ccc(Cl)cc4)cc23)c1F,"enzyme activity, inhibitor",1 µM,inhibition,< 10%
Clc1ccc(Nc2nnc(Cc3ccncc3)c3ccccc23)cc1,cell-free assay,0.5 µM,remaining signal,107%
C[C@H](c1cccc(C#N)c1)n1cc(Cl)cc(C(N)=O)c1=N,"cell-free assay, competition with immobilised ligand",1 µM,remaining binding,100%
CC(C)(C)c1nc2c(s1)c1nc(N)ncc1c1ccc(NS(=O)(=O)c3c(F)cccc3F)c(F)c12,"enzyme activity, inhibitor, radiometric",1 µM,remaining activity,58%
